Results reported in ChEMBL document CHEMBL1141179 (J Med Chem, 2005).
pIC50: −log10 of the molar value. Bridge positions count the residues as written; N and C are the ends. Square brackets hold non-standard residues; d marks the D form. Peptide text beside a SMILES is read from it.

Legend:
[1] = organism: Rattus norvegicus; assay: Relative potency of compound to inhibit insulin secretion […]; format: functional
[2] = organism: Rattus norvegicus; assay: Relative potency of compound to inhibit growth hormone secretion in rat anterior pituitary cells; format: functional, Pituitary gland cell
[3] = organism: Rattus norvegicus; assay: Relative potency of compound to inhibit glucagon secretion […]; format: functional
[4] = molecular target: Somatostatin receptor type 5 (Homo sapiens, UniProt P35346); assay: Inhibition of 125I-[Leu8,D-Trp22,Tyr25]SRIF-28 binding to human somatostatin receptor type 5
Procedure, shortened: (§1)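 Human sst1 or sst5 receptor stably expressed in CHO-K1 cells. 20 µm cryostat sections of cell membrane pellets were used for receptor autoradiography. IC50 (nM) came from competitive radioligand displacement. Values are mean ± SEM when N ≥ 3; otherwise mean with single values.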

[5] = molecular target: Somatostatin receptor type 1 (Homo sapiens, UniProt P30872); assay: Inhibition of 125I-[Leu8,D-Trp22,Tyr25]SRIF-28 binding to human somatostatin receptor type 1; procedure, shortened: as §1
[6] = molecular target: Somatostatin receptor type 3 (Homo sapiens, UniProt P32745); assay: Inhibition of 125I-[Leu8,D-Trp22,Tyr25]SRIF-28 binding to human somatostatin receptor type 3
Procedure, shortened: (§2)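 Human sst2 or sst3 receptor stably expressed in CCL39 cells. 20 µm cryostat sections of cell membrane pellets were used for autoradiographic binding. IC50 (nM) came from competitive displacement. Values are mean ± SEM when N ≥ 3; otherwise mean with single values.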

[7] = molecular target: Somatostatin receptor type 2 (Homo sapiens, UniProt P30874); assay: Inhibition of 125I-[Leu8,D-Trp22,Tyr25]SRIF-28 binding to human somatostatin receptor type 2; procedure, shortened: as §2
[8] = molecular target: Somatostatin receptor type 4 (Homo sapiens, UniProt P31391); assay: Inhibition of 125I-[Leu8,D-Trp22,Tyr25]SRIF-28 binding to human somatostatin receptor type 4
Chain of Somatostatin receptor type 4 (P31391 whole entry): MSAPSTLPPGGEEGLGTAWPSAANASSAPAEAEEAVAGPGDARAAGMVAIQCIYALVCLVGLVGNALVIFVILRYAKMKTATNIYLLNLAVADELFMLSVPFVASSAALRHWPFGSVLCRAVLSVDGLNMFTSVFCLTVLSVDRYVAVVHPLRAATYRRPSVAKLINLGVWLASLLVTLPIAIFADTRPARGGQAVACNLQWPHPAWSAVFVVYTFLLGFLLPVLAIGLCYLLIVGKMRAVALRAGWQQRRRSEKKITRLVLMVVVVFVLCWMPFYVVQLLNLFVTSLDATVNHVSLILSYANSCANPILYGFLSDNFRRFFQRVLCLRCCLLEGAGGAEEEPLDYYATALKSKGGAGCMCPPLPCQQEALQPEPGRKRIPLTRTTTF

Chain of Somatostatin receptor type 5 (P35346 whole entry): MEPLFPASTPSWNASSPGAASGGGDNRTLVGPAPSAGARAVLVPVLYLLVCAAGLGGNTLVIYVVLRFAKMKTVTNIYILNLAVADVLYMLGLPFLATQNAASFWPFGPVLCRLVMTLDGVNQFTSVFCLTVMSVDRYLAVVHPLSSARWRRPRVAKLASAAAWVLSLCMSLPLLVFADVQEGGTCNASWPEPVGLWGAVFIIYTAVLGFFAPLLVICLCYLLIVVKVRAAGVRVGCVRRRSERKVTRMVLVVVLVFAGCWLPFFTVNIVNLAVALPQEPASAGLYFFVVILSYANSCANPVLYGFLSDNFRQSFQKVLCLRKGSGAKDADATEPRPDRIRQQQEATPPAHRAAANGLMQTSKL
Chain of Somatostatin receptor type 3 (P32745 whole entry): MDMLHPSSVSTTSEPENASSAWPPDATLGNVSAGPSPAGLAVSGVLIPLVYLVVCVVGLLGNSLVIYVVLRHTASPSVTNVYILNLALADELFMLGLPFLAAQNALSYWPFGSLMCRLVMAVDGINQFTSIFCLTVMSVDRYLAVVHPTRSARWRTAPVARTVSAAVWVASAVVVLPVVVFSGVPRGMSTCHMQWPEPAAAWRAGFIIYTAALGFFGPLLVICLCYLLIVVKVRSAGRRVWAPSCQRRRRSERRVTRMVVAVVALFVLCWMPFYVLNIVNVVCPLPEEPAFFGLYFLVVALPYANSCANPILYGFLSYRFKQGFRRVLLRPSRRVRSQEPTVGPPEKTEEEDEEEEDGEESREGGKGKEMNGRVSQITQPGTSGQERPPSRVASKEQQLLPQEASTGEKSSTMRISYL
Chain of Somatostatin receptor type 1 (P30872 whole entry): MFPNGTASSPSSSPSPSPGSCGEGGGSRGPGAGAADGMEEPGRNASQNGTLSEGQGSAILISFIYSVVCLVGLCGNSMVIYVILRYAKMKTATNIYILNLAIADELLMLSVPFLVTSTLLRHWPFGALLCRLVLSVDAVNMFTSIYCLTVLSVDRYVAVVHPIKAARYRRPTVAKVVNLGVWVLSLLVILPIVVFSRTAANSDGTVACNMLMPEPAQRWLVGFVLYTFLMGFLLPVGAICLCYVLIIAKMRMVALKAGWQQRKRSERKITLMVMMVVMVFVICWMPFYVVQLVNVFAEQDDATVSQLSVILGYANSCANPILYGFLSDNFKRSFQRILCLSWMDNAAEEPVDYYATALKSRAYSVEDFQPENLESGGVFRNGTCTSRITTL
Chain of Somatostatin receptor type 2 (P30874 whole entry): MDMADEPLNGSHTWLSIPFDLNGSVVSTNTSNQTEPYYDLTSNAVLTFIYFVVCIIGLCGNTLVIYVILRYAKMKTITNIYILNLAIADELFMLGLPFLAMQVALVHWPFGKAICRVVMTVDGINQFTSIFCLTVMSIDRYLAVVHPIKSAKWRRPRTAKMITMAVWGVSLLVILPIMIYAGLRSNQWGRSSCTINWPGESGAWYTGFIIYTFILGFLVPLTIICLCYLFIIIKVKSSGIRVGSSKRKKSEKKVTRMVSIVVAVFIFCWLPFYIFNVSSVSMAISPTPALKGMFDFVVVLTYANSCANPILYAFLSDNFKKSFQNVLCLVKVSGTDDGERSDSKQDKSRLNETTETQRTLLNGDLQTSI

Row | Structure (SMILES) | Relative potency [1] | Relative potency [2] | Relative potency [3] | pIC50 [4] | pIC50 [5] | pIC50 [6] | pIC50 [7] | pIC50 [8]
1 | C[C@@H](O)[C@@H]1NC(=O)[C@H](CCCCN)NC(=O)[C@@H](Cc2c[nH]c3ccccc23)NC(=O)[C@H](Cc2ccccc2)NC(=O)[C@H](Cc2ccccc2)NC(=O)[C@H](CCCCN)NC(=O)[C@@H](N)CSSC[C@@H](C(=O)O)NC(=O)[C@H](Cc2ccccc2)NC1=O | 310 | 15 | 115 |  |  |  |  | 
2 | C[C@@H](O)[C@@H]1NC(=O)[C@H](CCCCN)NC(=O)[C@@H](Cc2c[nH]c3ccccc23)NC(=O)[C@H](Cc2ccccc2)NC(=O)[C@H](Cc2ccccc2)NC(=O)[C@H](CC(N)=O)NC(=O)[C@@H](N)CSSC[C@@H](C(=O)O)NC(=O)[C@H](Cc2ccccc2)NC1=O | 72 | <1 | <1 |  |  |  |  | 
3 | C[C@@H](O)[C@@H]1NC(=O)[C@H](CCCCN)NC(=O)[C@@H](Cc2c[nH]c3ccccc23)NC(=O)[C@H](Cc2ccccc2)NC(=O)[C@H](Cc2ccccc2)NC(=O)[C@@H](N)CSSC[C@@H](C(=O)O)NC1=O | <1 | 0.07 | <1 |  |  |  |  | 
4 | CC(C)NCc1ccc(C[C@@H]2NC(=O)[C@@H](Cc3c[nH]c4ccccc34)NC(=O)[C@@H]3CCC(=O)NCC(=O)NCC[C@H](NC(=O)[C@H](Cc4ccccc4)NC(=O)[C@H]([C@@H](C)O)NC2=O)C(=O)N[C@@H](CO)C(=O)N[C@H](C(=O)O)CSSC[C@H](NC(=O)[C@@H](N)Cc2ccc(O)cc2)C(=O)N[C@@H](CCCCN)C(=O)N[C@@H](Cc2ccccc2)C(=O)N3)cc1 |  |  |  | < 6.00 | < 6.00 | < 6.00 | < 6.00 | < 6.00
5 | C[C@@H](O)[C@@H]1NC(=O)[C@H](Cc2ccccc2)NC(=O)[C@H]([C@@H](C)O)NC(=O)[C@H](CCCCN)NC(=O)[C@@H](Cc2c[nH]c3ccccc23)NC(=O)[C@H](Cc2ccccc2)NC(=O)[C@H](Cc2ccccc2)NC(=O)[C@H](CC(N)=O)NC(=O)[C@@H](N)CSSC[C@@H](C(=O)O)NC1=O | 75 | 8 |  |  |  |  |  | 
6 | CC(C)NCc1ccc(C[C@@H]2NC(=O)[C@@H](Cc3c[nH]c4ccccc34)NC(=O)[C@@H]3CCC(=O)NCCCCC[C@@H](NC(=O)[C@H](Cc4ccccc4)NC(=O)[C@H]([C@@H](C)O)NC2=O)C(=O)N[C@@H](CO)C(=O)N[C@H](C(=O)O)CSSC[C@H](NC(=O)[C@@H](N)Cc2ccc(O)cc2)C(=O)N[C@@H](CCCCN)C(=O)N[C@@H](Cc2ccccc2)C(=O)N3)cc1 |  |  |  | < 6.00 | 6.11 | < 6.00 | < 6.00 | 7.00
7 | C[C@@H](O)[C@@H]1NC(=O)[C@H](Cc2ccccc2)NC(=O)[C@H]([C@@H](C)O)NC(=O)[C@H](CCCCN)NC(=O)[C@@H](Cc2c[nH]c3ccccc23)NC(=O)[C@H](Cc2ccccc2)NC(=O)[C@H](Cc2ccccc2)NC(=O)[C@@H](N)CSSC[C@@H](C(=O)O)NC(=O)[C@H](CO)NC1=O | 700 | 110 | <1 |  |  |  |  | 
8 | NCCCC[C@@H]1NC(=O)[C@@H](Cc2c[nH]c3ccccc23)NC(=O)[C@H](Cc2ccccc2)NC(=O)[C@H](Cc2ccccc2)NC(=O)[C@@H](N)CSSC[C@@H](C(=O)O)NC(=O)[C@H](Cc2ccccc2)NC1=O | <1 | <0.01 | <1 |  |  |  |  | 
9 | CC(C)NCc1ccc(C[C@@H]2NC(=O)[C@@H](Cc3c[nH]c4ccccc34)NC(=O)[C@@H]3CCC(=O)NCCCCCC[C@@H](NC(=O)[C@H](Cc4ccccc4)NC(=O)[C@H]([C@@H](C)O)NC2=O)C(=O)N[C@@H](CO)C(=O)N[C@H](C(=O)O)CSSC[C@H](NC(=O)[C@@H](N)Cc2ccc(O)cc2)C(=O)N[C@@H](CCCCN)C(=O)N[C@@H](Cc2ccccc2)C(=O)N3)cc1 |  |  |  | < 6.00 | 6.69 | 6.11 | < 6.00 | < 6.00
10 | C[C@@H](O)[C@@H]1NC(=O)[C@H](CCCCN)NC(=O)[C@@H](Cc2c[nH]c3ccccc23)NC(=O)[C@H](Cc2ccccc2)NC(=O)[C@H](Cc2ccccc2)NC(=O)[C@@H](N)CSSC[C@@H](C(=O)O)NC(=O)[C@H](Cc2ccccc2)NC1=O (H-CFF[dW]KTFC-OH; disulfide 1-8) | 45 | 4 | 7 |  |  |  |  | 
